Source: ChEMBL document CHEMBL3758175, “Bis-isatin hydrazones with novel linkers: Synthesis and biological evaluation as cytotoxic agents” (Eur J Med Chem, 2016)

Assays:
[1] = tested on: MCF7; assay: Cytotoxicity against human MCF7 cells assessed as cell viability after 24 hrs by crystal violet staining assay; format: functional, cell-based; details: MCF7, 24 h
[2] = Cytotoxicity against human HCT116 cells assessed as cell viability after 24 hrs by crystal violet staining assay; format: functional, cell-based; details: HCT-116, 24 h
Outline: (§1)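 Cells were kept as monolayers in RPMI-1640 with 10% heat-inactivated FCS and 50 µg/ml gentamycin at 37 °C under 5% CO2. They were seeded at 3,000 cells/well and, 24 h later, washed with PBS (pH 7.2). Ten dilutions in fresh medium were added for 24 h at 37 °C, with a 1% DMSO vehicle control. Survivors were stained with crystal violet, lysed with 33% acetic acid and read at 490 nm against untreated cells. IC50 was taken from graphic plots; mean of at least three experiments.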

[3] = tested on: HepG2; assay: Cytotoxicity against human HepG2 cells assessed as cell viability after 24 hrs by crystal violet staining assay; format: functional, cell-based; details: HepG2, 24 h; outline: as §1
[4] = tested on: L1210; assay: Cytotoxicity against mouse L1210 cells assessed as cell growth inhibition by MTT assay; format: functional, cell-based
[5] = Cytotoxicity against human KBV1 cells assessed as cell survival after 72 hrs by MTT assay; format: functional, cell-based; details: KB-V1, 72 h
[6] = Cytotoxicity against human KB3-1 cells assessed as cell survival after 72 hrs by MTT assay; format: functional, cell-based; details: KB 3-1, 72 h
[7] = tested on: HepG2; assay: Cytotoxicity against human HepG2 cells assessed as growth inhibition after 72 hrs by Sulforhodamine B colorimetric assay; format: functional, cell-based; details: HepG2, 72 h
[8] = tested on: MCF7; assay: Cytotoxicity against human MCF7 cells assessed as growth inhibition after 72 hrs by Sulforhodamine B colorimetric assay; format: functional, cell-based; details: MCF7, 72 h
[9] = tested on: MCF7; assay: Induction of apoptosis in human MCF7 cells assessed as early apoptotic cells at IC50 after 24 hrs by annexin V-FITC/propidium iodide staining based flow cytometry (reference value: 3.70%); format: functional
[10] = tested on: MCF7; assay: Cell cycle arrest in human MCF7 cells assessed as accumulation at G2/M phase at IC50 after 24 hrs by flow cytometric analysis relative to control; format: functional
[11] = tested on: MCF7; assay: Induction of apoptosis in human MCF7 cells assessed as viable cells at IC50 after 24 hrs by annexin V-FITC/propidium iodide staining based flow cytometry (reference value: 96.3%); format: functional
[12] = tested on: MCF7; assay: Induction of apoptosis in human MCF7 cells at IC50 after 24 hrs by annexin V-FITC/propidium iodide staining based flow cytometry relative to control; format: functional
[13] = tested on: MCF7; assay: Cell cycle arrest in human MCF7 cells assessed as decrease in cell level at G0/G1 phase at IC50 after 24 hrs by flow cytometric analysis relative to control; format: functional; parameters: scale not given: the % may be the effect or the level left
[14] = tested on: MCF7; assay: Induction of apoptosis in human MCF7 cells assessed as late apoptotic cells at IC50 after 24 hrs by annexin V-FITC/propidium iodide staining based flow cytometry relative to control; format: functional
[15] = tested on: MCF7; assay: Cell cycle arrest in human MCF7 cells assessed as accumulation at pre-G phase at IC50 after 24 hrs by flow cytometric analysis relative to control; format: functional
[16] = tested on: MCF7; assay: Induction of apoptosis in human MCF7 cells assessed as necrotic cells at IC50 after 24 hrs by annexin V-FITC/propidium iodide staining based flow cytometry relative to control; format: functional
[17] = target: Cyclin-dependent kinase 2/cyclin E1 (Homo sapiens, UniProt P24941); assay: Inhibition of GST-tagged recombinant human CDK2/cyclin E expressed in insect SF-9 cells after 10 mins by scintillation counting analysis in presence of [gamma-33P]-ATP; parameters: species or system Sf9

Compound	IC50 [1]	IC50 [2]	IC50 [3]	also measured
O=C1Nc2ccc(Br)cc2/C1=N/NC(=O)c1cncc(C(=O)N/N=C2\C(=O)Nc3ccc(Br)cc32)c1	34.5 µM	23.7 µM	30.1 µM	
COc1ccc2c(c1)/C(=N/NC(=O)c1[nH]c(C)c(C(=O)N/N=C3\C(=O)Nc4ccc(OC)cc43)c1C)C(=O)N2	78.8 µM	> 100 µM	83.5 µM	
O=C1Nc2ccc(F)cc2/C1=N/NC(=O)c1cncc(C(=O)N/N=C2\C(=O)Nc3ccc(F)cc32)c1	38 µM	24.5 µM	76.3 µM	
O=C1Nc2ccc([N+](=O)[O-])cc2/C1=N/NC(=O)c1cncc(C(=O)N/N=C2\C(=O)Nc3ccc([N+](=O)[O-])cc32)c1	88.8 µM	> 100 µM	75.9 µM	
Cc1[nH]c(C(=O)N/N=C2\C(=O)Nc3ccccc32)c(C)c1C(=O)N/N=C1\C(=O)Nc2ccccc21	69.2 µM	76.5 µM	30.1 µM	
Cc1[nH]c(C(=O)N/N=C2\C(=O)Nc3ccc(F)cc32)c(C)c1C(=O)N/N=C1\C(=O)Nc2ccc(F)cc21	76.3 µM	77 µM	78.4 µM	
Cc1c(C(=O)N/N=C2\C(=O)Nc3ccccc32)c(C)n(C)c1C(=O)N/N=C1\C(=O)Nc2ccccc21	> 100 µM	> 100 µM	> 100 µM	
Cc1ccc2c(c1)/C(=N/NC(=O)c1[nH]c(C)c(C(=O)N/N=C3\C(=O)Nc4ccc(C)cc43)c1C)C(=O)N2	46.1 µM	45.9 µM	> 100 µM	
Cc1ccc2c(c1)/C(=N/NC(=O)N/N=C1\C(=O)Nc3ccc(C)cc31)C(=O)N2				IC50 [4]: 16 µM
O=C(N/N=C1\C(=O)Nc2ccc([N+](=O)[O-])cc21)C(=O)N/N=C1\C(=O)Nc2ccc([N+](=O)[O-])cc21	91.2 µM	56.2 µM	25.8 µM	
Cc1ccc2c(c1)/C(=N/NC(=O)C(=O)N/N=C1\C(=O)Nc3ccc(C)cc31)C(=O)N2	55.9 µM	> 100 µM	> 100 µM	
O=C1Nc2ccc(Cl)cc2/C1=N/N=C1\C(=O)N(c2ccccc2)c2ccccc21				IC50 [5]: 6.07 µM; IC50 [6]: 6.79 µM
O=C1Nc2ccc(F)cc2/C1=N/Nc1nc(-c2ccccc2)nc2ccccc12				IC50 [7]: 1 µM
Cc1[nH]c(C(=O)N/N=C2\C(=O)Nc3ccc([N+](=O)[O-])cc32)c(C)c1C(=O)N/N=C1\C(=O)Nc2ccc([N+](=O)[O-])cc21	> 100 µM	> 100 µM	86.9 µM	
COc1cccc2c1C(=O)c1c(O)c3c(c(O)c1C2=O)C[C@@](O)(C(=O)CO)C[C@@H]3O[C@H]1C[C@H](N)[C@H](O)[C@H](C)O1 [DOXORUBICIN]		3.7 µM	3.56 µM	
COc1ccc(-c2nc(N/N=C3\C(=O)Nc4ccc(Cl)cc43)c3ccccc3n2)cc1OC				IC50 [8]: 2.1 µM
COc1ccc2c(c1)/C(=N/NC(=O)c1cncc(C(=O)N/N=C3\C(=O)Nc4ccc(OC)cc43)c1)C(=O)N2	66.5 µM	45.4 µM	36.5 µM	
Cc1[nH]c(C(=O)N/N=C2\C(=O)Nc3ccc(Br)cc32)c(C)c1C(=O)N/N=C1\C(=O)Nc2ccc(Br)cc21	36.7 µM	37.3 µM	32.4 µM	
O=C(N/N=C1\C(=O)Nc2ccc(Br)cc21)C(=O)N/N=C1\C(=O)Nc2ccc(Br)cc21	91.9 µM	98.7 µM	77.8 µM	
O=C1Nc2ccccc2/C1=N/NC(=O)c1cncc(C(=O)N/N=C2\C(=O)Nc3ccccc32)c1	39.1 µM	39.2 µM	72.7 µM	
COc1ccc2c(c1)/C(=N/NC(=O)c1c(C)c(C(=O)N/N=C3\C(=O)Nc4ccc(OC)cc43)n(C)c1C)C(=O)N2	1.84 µM	3.31 µM	6.99 µM	Activity [9]: 25%; fold change (FC) [10]: 1.83; Activity [11]: 74.5%; fold change (FC) [12]: 6.7; Activity [13]: 18.5%; Activity [14]: 0.36%; fold change (FC) [15]: 5; Activity [16]: 0.18%
Cc1ccc2c(c1)/C(=N/NC(=O)c1c(C)c(C(=O)N/N=C3\C(=O)Nc4ccc(C)cc43)n(C)c1C)C(=O)N2	29.9 µM	38.6 µM	22.1 µM	
O=C1/C(=C2\Nc3ccccc3C2=O)Nc2ccccc21 [INDIGO]				IC50 [17]: 1 µM
